Test results as given in ChEMBL document CHEMBL1157464, “1-[(3-Aryloxy-3-aryl)propyl]-1H-imidazoles, new imidazoles with potent activity against Candida albicans and dermatophytes. Synthesis, structure-activity relationship, and molecular modeling studies” (J Med Chem, 2008).
In brackets after ≈: the same amount, converted by molar mass.

System: Candida albicans
Experiment: Antifungal activity against Candida albicans ATCC 10261 at 35 degC after 48 hrs by broth microdilution test
Format: functional
Conditions: Candida albicans, ATCC 10261, 48 h; read-out: MIC
Summary of the method: (§1)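 Broth microdilution per NCCLS M27-A2. Stocks in 100% DMSO, diluted in RPMI 1640 with 0.165 M MOPS at pH 7.0; final range 0.25–128 µg/mL. Inoculum 1000–5000 cells/mL from SDA subcultures. […] C. parapsilosis ATCC22019 served as QC strain.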

Compound | MIC [µg/mL]
Cc1ccc(C(CCn2ccnc2)Oc2ccc(Cl)cc2)cc1 (centres undefined) | 2.4 (≈ 7.34 µM)
Clc1ccc(COC(Cn2ccnc2)c2ccc(Cl)cc2Cl)cc1 (centres undefined) [ECONAZOLE] | 4.3 (≈ 11.3 µM)
Cc1ccc(OC(CCn2ccnc2)c2ccc(F)cc2)cc1 (centres undefined) | 7 (≈ 22.6 µM)
Clc1ccc(C(CCn2ccnc2)Oc2ccccc2)cc1 (centres undefined) | 8.8 (≈ 28.1 µM)

Same assay, conditions: Candida albicans, ATCC 10261, 48 h; read-out: MIC50

Compound | MIC50 [µg/mL]
Cc1ccc(C(CCn2ccnc2)Oc2ccc(Cl)cc2)cc1 (centres undefined) | 2 (≈ 6.12 µM)
Clc1ccc(COC(Cn2ccnc2)c2ccc(Cl)cc2Cl)cc1 (centres undefined) [ECONAZOLE] | 4 (≈ 10.5 µM)
Cc1ccc(OC(CCn2ccnc2)c2ccc(F)cc2)cc1 (centres undefined) | 4 (≈ 12.9 µM)
Clc1ccc(C(CCn2ccnc2)Oc2ccccc2)cc1 (centres undefined) | 8 (≈ 25.6 µM)

Same assay, conditions: Candida albicans, ATCC 10261, 48 h; read-out: MIC90

Compound | MIC90 [µg/mL]
Cc1ccc(C(CCn2ccnc2)Oc2ccc(Cl)cc2)cc1 (centres undefined) | 4 (≈ 12.2 µM)
Clc1ccc(COC(Cn2ccnc2)c2ccc(Cl)cc2Cl)cc1 (centres undefined) [ECONAZOLE] | 8 (≈ 21 µM)
Cc1ccc(OC(CCn2ccnc2)c2ccc(F)cc2)cc1 (centres undefined) | 8 (≈ 25.8 µM)
Clc1ccc(C(CCn2ccnc2)Oc2ccccc2)cc1 (centres undefined) | 16 (≈ 51.2 µM)

System: not listed separately
Experiment: Cytotoxicity against human U937 cells assessed as reduction of cell viability after 24 hrs by MTT assay
Format: cell-based, U-937
Conditions: not given
Summary of the method: (§2)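 U937 and K562 cells, from ATCC, plated at 5 × 10^4/mL in phenol-red-free RPMI-1640 with 20% FBS and penicillin/streptomycin. Compounds added 2 h later at 25–100 µg/mL, then 24 h at 37 °C. MTT at 1 mg/mL for 3 h, formazan dissolved in isopropanol with 0.1 N HCl, absorbance read at 570 nm. CC50 is the concentration reducing viability by 50% versus the drug-free control.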

Compound | CC50 at 24 h [µM]
Cc1ccc(C(CCn2ccnc2)Oc2ccc(Cl)cc2)cc1 (centres undefined) | 168
Clc1ccc(COC(Cn2ccnc2)c2ccc(Cl)cc2Cl)cc1 (centres undefined) [ECONAZOLE] | 108
Cc1ccc(OC(CCn2ccnc2)c2ccc(F)cc2)cc1 (centres undefined) | 120
Clc1ccc(C(CCn2ccnc2)Oc2ccccc2)cc1 (centres undefined) | 248

System: Candida parapsilosis
Experiment: Antifungal activity against Candida parapsilosis ATCC 22019 at 35 degC after 48 hrs by broth microdilution test
Format: functional
Conditions: Lodderomyces parapsilosis, ATCC 22019, 48 h; read-out: MFC
Summary of the method: as §1

Compound | MFC [µg/mL]
Cc1ccc(C(CCn2ccnc2)Oc2ccc(Cl)cc2)cc1 (centres undefined) | 8 (≈ 24.5 µM)
Clc1ccc(COC(Cn2ccnc2)c2ccc(Cl)cc2Cl)cc1 (centres undefined) [ECONAZOLE] | 2 (≈ 5.24 µM)
Cc1ccc(OC(CCn2ccnc2)c2ccc(F)cc2)cc1 (centres undefined) | 32 (≈ 103 µM)
Clc1ccc(C(CCn2ccnc2)Oc2ccccc2)cc1 (centres undefined) | 16 (≈ 51.2 µM)

Same assay, conditions: Lodderomyces parapsilosis, ATCC 22019, 48 h; read-out: MIC

Compound | MIC [µg/mL]
Cc1ccc(C(CCn2ccnc2)Oc2ccc(Cl)cc2)cc1 (centres undefined) | 4 (≈ 12.2 µM)
Clc1ccc(COC(Cn2ccnc2)c2ccc(Cl)cc2Cl)cc1 (centres undefined) [ECONAZOLE] | 2 (≈ 5.24 µM)
Cc1ccc(OC(CCn2ccnc2)c2ccc(F)cc2)cc1 (centres undefined) | 4 (≈ 12.9 µM)
Clc1ccc(C(CCn2ccnc2)Oc2ccccc2)cc1 (centres undefined) | 4 (≈ 12.8 µM)

System: not listed separately
Experiment: Cytotoxicity against human K562 cells after assessed as reduction of cell viability 24 hrs by MTT assay
Format: cell-based
Conditions: not given
Summary of the method: as §2

Compound | CC50 at 24 h [µM]
Cc1ccc(C(CCn2ccnc2)Oc2ccc(Cl)cc2)cc1 (centres undefined) | 171
Clc1ccc(COC(Cn2ccnc2)c2ccc(Cl)cc2Cl)cc1 (centres undefined) [ECONAZOLE] | 70
Cc1ccc(OC(CCn2ccnc2)c2ccc(F)cc2)cc1 (centres undefined) | 383
Clc1ccc(C(CCn2ccnc2)Oc2ccccc2)cc1 (centres undefined) | 186

System: Arthrodermataceae
Experiment: Antifungal activity against dermatophytes at 28 degC after 48 to 96 hrs by broth microdilution test
Conditions: not given

Compound | MFC50 [µg/mL]
Cc1ccc(C(CCn2ccnc2)Oc2ccc(Cl)cc2)cc1 (centres undefined) | 32 (≈ 97.9 µM)
Clc1ccc(COC(Cn2ccnc2)c2ccc(Cl)cc2Cl)cc1 (centres undefined) [ECONAZOLE] | 4 (≈ 10.5 µM)
Cc1ccc(OC(CCn2ccnc2)c2ccc(F)cc2)cc1 (centres undefined) | 16 (≈ 51.6 µM)
Clc1ccc(C(CCn2ccnc2)Oc2ccccc2)cc1 (centres undefined) | 32 (≈ 102 µM)

System: Arthrodermataceae
Experiment: Antifungal activity against dermatophytes at 28 degC after 5 days by broth microdilution test
Conditions: not given

Compound | MFC90 [µg/mL]
Cc1ccc(C(CCn2ccnc2)Oc2ccc(Cl)cc2)cc1 (centres undefined) | 32 (≈ 97.9 µM)
Clc1ccc(COC(Cn2ccnc2)c2ccc(Cl)cc2Cl)cc1 (centres undefined) [ECONAZOLE] | 8 (≈ 21 µM)
Cc1ccc(OC(CCn2ccnc2)c2ccc(F)cc2)cc1 (centres undefined) | 16 (≈ 51.6 µM)
Clc1ccc(C(CCn2ccnc2)Oc2ccccc2)cc1 (centres undefined) | 32 (≈ 102 µM)

Same assay, conditions: Arthrodermataceae

Compound | MFC [µg/mL]
Cc1ccc(C(CCn2ccnc2)Oc2ccc(Cl)cc2)cc1 (centres undefined) | 25.6 (≈ 78.3 µM)
Clc1ccc(COC(Cn2ccnc2)c2ccc(Cl)cc2Cl)cc1 (centres undefined) [ECONAZOLE] | 6 (≈ 15.7 µM)
Cc1ccc(OC(CCn2ccnc2)c2ccc(F)cc2)cc1 (centres undefined) | 16 (≈ 51.6 µM)
Clc1ccc(C(CCn2ccnc2)Oc2ccccc2)cc1 (centres undefined) | 30.4 (≈ 97.2 µM)

System: Candida albicans
Experiment: Antifungal activity against fluconazole-sensitive Candida albicans Fe40 at 35 degC after 48 hrs by broth microdilution test
Format: functional
Conditions: not given
Summary of the method: as §1

Compound | MIC [µg/mL]
Cc1ccc(C(CCn2ccnc2)Oc2ccc(Cl)cc2)cc1 (centres undefined) | 2 (≈ 6.12 µM)
Cc1ccc(OC(CCn2ccnc2)c2ccc(F)cc2)cc1 (centres undefined) | 4 (≈ 12.9 µM)
Clc1ccc(C(CCn2ccnc2)Oc2ccccc2)cc1 (centres undefined) | 8 (≈ 25.6 µM)

System: not listed separately
Experiment: Therapeutic index, ratio of CC50 for human U937 cells to MIC90 for Candida albicans ATCC 10261
Format: cell-based, U-937
Conditions: not given
Summary of the method: (§3)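 Therapeutic index calculated as CC50 in the given cell line divided by MIC90.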

Compound | selectivity ratio
Cc1ccc(C(CCn2ccnc2)Oc2ccc(Cl)cc2)cc1 (centres undefined) | 42
Clc1ccc(COC(Cn2ccnc2)c2ccc(Cl)cc2Cl)cc1 (centres undefined) [ECONAZOLE] | 13.5

System: Candida albicans
Experiment: Antifungal activity against Candida albicans ATCC 10261 at 35 degC after 48 to 96 hrs by broth microdilution test
Format: functional
Conditions: not given
Summary of the method: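 Minimal fungicidal concentration for Candida. […] MFC is the lowest concentration allowing fewer than two colonies (99% killing).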

Compound | MFC50 [µg/mL] | MFC90 [µg/mL]
Cc1ccc(C(CCn2ccnc2)Oc2ccc(Cl)cc2)cc1 (centres undefined) | 8 (≈ 24.5 µM) | 16 (≈ 49 µM)
Clc1ccc(COC(Cn2ccnc2)c2ccc(Cl)cc2Cl)cc1 (centres undefined) [ECONAZOLE] | 16 (≈ 41.9 µM) | 32 (≈ 83.8 µM)
Cc1ccc(OC(CCn2ccnc2)c2ccc(F)cc2)cc1 (centres undefined) | 16 (≈ 51.6 µM) | 32 (≈ 103 µM)
Clc1ccc(C(CCn2ccnc2)Oc2ccccc2)cc1 (centres undefined) | 16 (≈ 51.2 µM) | 64 (≈ 205 µM)

Same assay, conditions: Candida albicans, ATCC 10261; read-out: MFC

Compound | MFC [µg/mL]
Cc1ccc(C(CCn2ccnc2)Oc2ccc(Cl)cc2)cc1 (centres undefined) | 12 (≈ 36.7 µM)
Clc1ccc(COC(Cn2ccnc2)c2ccc(Cl)cc2Cl)cc1 (centres undefined) [ECONAZOLE] | 15 (≈ 39.4 µM)
Cc1ccc(OC(CCn2ccnc2)c2ccc(F)cc2)cc1 (centres undefined) | 23 (≈ 74.1 µM)
Clc1ccc(C(CCn2ccnc2)Oc2ccccc2)cc1 (centres undefined) | 29.2 (≈ 93.4 µM)

System: not listed separately
Experiment: Therapeutic index, ratio of CC50 for human K562 cells to MIC90 for Candida albicans ATCC 10261
Format: cell-based
Conditions: not given
Summary of the method: as §3

Compound | selectivity ratio
Cc1ccc(C(CCn2ccnc2)Oc2ccc(Cl)cc2)cc1 (centres undefined) | 42.8
Clc1ccc(COC(Cn2ccnc2)c2ccc(Cl)cc2Cl)cc1 (centres undefined) [ECONAZOLE] | 8.8

System: Arthrodermataceae
Experiment: Antifungal activity against dermatophytes at 28 degC after 7 days by broth microdilution test
Format: functional
Conditions: 168 h
Summary of the method: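 Ten clinical isolates (two M. canis, five M. gypseum, three T. mentagrophytes) tested by NCCLS M38-A broth microdilution in MOPS-buffered RPMI 1640, pH 7.0, over 0.25–128 µg/mL. Conidial/hyphal suspension from PDA slants (28 °C, 7 days) adjusted to 65–70% transmittance at OD530, then diluted 1:50.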

Compound | MIC [µg/mL] | MIC50 [µg/mL] | MIC90 [µg/mL]
Cc1ccc(C(CCn2ccnc2)Oc2ccc(Cl)cc2)cc1 (centres undefined) | 3.8 (≈ 11.6 µM) | 4 (≈ 12.2 µM) | 4 (≈ 12.2 µM)
Clc1ccc(COC(Cn2ccnc2)c2ccc(Cl)cc2Cl)cc1 (centres undefined) [ECONAZOLE] | 2.1 (≈ 5.5 µM) | 1 (≈ 2.62 µM) | 4 (≈ 10.5 µM)
Cc1ccc(OC(CCn2ccnc2)c2ccc(F)cc2)cc1 (centres undefined) | 10 (≈ 32.2 µM) | 8 (≈ 25.8 µM) | 16 (≈ 51.6 µM)
Clc1ccc(C(CCn2ccnc2)Oc2ccccc2)cc1 (centres undefined) | 7.2 (≈ 23 µM) | 8 (≈ 25.6 µM) | 8 (≈ 25.6 µM)

System: Candida albicans
Experiment: Antifungal activity against fluconazole-resistant Candida albicans isolated from oropharyngeal or vaginal disease patient after 48 hrs by broth microdilution test
Format: functional
Conditions: not given

Compound | MIC [µg/mL]
Cc1ccc(C(CCn2ccnc2)Oc2ccc(Cl)cc2)cc1 (centres undefined) | 3.6 (≈ 11 µM)
Cc1ccc(OC(CCn2ccnc2)c2ccc(F)cc2)cc1 (centres undefined) | 9.6 (≈ 30.9 µM)
Clc1ccc(C(CCn2ccnc2)Oc2ccccc2)cc1 (centres undefined) | 14.4 (≈ 46 µM)
